Results on 26 compounds are retold here after ChEMBL document CHEMBL5108036, “A concise SAR-analysis of antimicrobial cationic amphipathic barbiturates for an improved activity-toxicity profile” (Eur J Med Chem, 2022).

The structures appear in SMILES notation. A value given as a limit tells only on which side of the number the result lay.

Series [1] relates to Pseudomonas aeruginosa. Briefly: Antibacterial activity against Pseudomonas aeruginosa ATCC 27853 incubated for 48 hrs and measured by broth microdilution assay. Format: functional. Summed up:
(§1)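 MICs in µg/mL were measured against the reference strains S. aureus ATCC 9144, B. subtilis 168, E. coli ATCC 25922 and P. aeruginosa ATCC 27853. Compounds were tested as di-TFA salts.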

Series [2] has as its system Staphylococcus aureus. Briefly: Antibacterial activity against Staphylococcus aureus ATCC 9144 incubated for 48 hrs and measured by broth microdilution assay. Type of series: functional. Summed up:
as §1
(Dilution methods test growth across graded concentrations, often in twofold steps.)

In series [3] the test system is Bacillus subtilis. Briefly: Antibacterial activity against Bacillus subtilis 168 incubated for 48 hrs and measured by broth microdilution assay. Format: functional. Summed up: as §1
Series [4] is described as follows: Hemolytic activity in human RBC measured after 1 hr by microplate reader method. Type of series: toxicity, cell-based, Erythrocyte. The following applies: human, human red blood cells (erythrocytes). In a few lines:
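Human red blood cell lysis was used as the cytotoxicity read-out, expressed as EC50 in µg/mL. The highest concentration tested was 500 µM. Compounds were tested as di-TFA salts.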

For series [5], the system named is Escherichia coli. Briefly: Antibacterial activity against Escherichia coli ATCC 25922 incubated for 48 hrs and measured by broth microdilution assay. Format: functional. Summed up: as §1

In the case of `CN(C)CCCCN1C(=O)N(CCCCN(C)C)C(=O)C(Cc2cc(Br)cc(Br)c2)(Cc2cc(Br)cc(Br)c2)C1=O.O=C(O)C(F)(F)F.O=C(O)C(F)(F)F`, the MIC in series [1] was found to be 64 µg/mL; in series [2], 8 µg/mL; in series [3], 4 µg/mL; in series [5] it was 8 µg/mL. For the same compound, the EC50 at 1 h in series [4] is 157 µg/mL.
Take `N=C(N)N[C@H]1C[C@@H](N2C(=O)N([C@H]3C[C@@H](NC(=N)N)C3)C(=O)C(Cc3cc(Br)cc(Br)c3)(Cc3cc(Br)cc(Br)c3)C2=O)C1.O=C(O)C(F)(F)F.O=C(O)C(F)(F)F`: the MIC in series [1] is 8 µg/mL; in series [2] it was 2 µg/mL; in series [3], 2 µg/mL; in series [5] it was 4 µg/mL. Moreover, the 50% effective concentration (EC50) at 1 h in series [4] was 75 µg/mL.
For the compound `N[C@H]1C[C@@H](N2C(=O)N([C@H]3C[C@@H](N)C3)C(=O)C(Cc3cc(Br)cc(Br)c3)(Cc3cc(Br)cc(Br)c3)C2=O)C1.O=C(O)C(F)(F)F.O=C(O)C(F)(F)F`, the minimal inhibitory concentration (MIC) is 8 µg/mL in series [1], 8 µg/mL in series [2], 4 µg/mL in series [3] and 4 µg/mL in series [5]. The compound further yielded an EC50 at 1 h in series [4] of 50 µg/mL.
Turning to `N[C@H]1CC[C@H](N2C(=O)N([C@H]3CC[C@H](N)CC3)C(=O)C(Cc3cc(Br)cc(Br)c3)(Cc3cc(Br)cc(Br)c3)C2=O)CC1.O=C(O)C(F)(F)F.O=C(O)C(F)(F)F`, the MIC in series [1] stood at 4 µg/mL; in series [2], 2 µg/mL; in series [3], 2 µg/mL; in series [5], 2 µg/mL. The compound also yielded an EC50 at 1 h in series [4] of 16 µg/mL.
Regarding `NCCCCN1C(=O)N(CCCCN)C(=O)C(Cc2cc(Br)cc(Br)c2)(C2CCCC2)C1=O.O=C(O)C(F)(F)F.O=C(O)C(F)(F)F`, the MIC in series [1] was 64 µg/mL; in series [2], 16 µg/mL; in series [3] it was 8 µg/mL; in series [5], 64 µg/mL. The same compound displayed an EC50 at 1 h in series [4] of more than 407 µg/mL.
For the compound `N=C(N)N[C@H]1CC[C@@H](N2C(=O)N([C@H]3CC[C@@H](NC(=N)N)CC3)C(=O)C(Cc3cc(Br)cc(Br)c3)(Cc3cc(Br)cc(Br)c3)C2=O)CC1.O=C(O)C(F)(F)F.O=C(O)C(F)(F)F`, the MIC came to 4 µg/mL in series [1], 2 µg/mL in series [2], 1 µg/mL in series [3] and 4 µg/mL in series [5]. It took 30 µg/mL to reach a half-maximal effect in series [4] (EC50 at 1 h).
Take `N=C(N)NCCCCN1C(=O)N(CCCCNC(=N)N)C(=O)C(Cc2ccc3cc(Br)ccc3n2)(Cc2ccc3cc(Br)ccc3n2)C1=O.O=C(O)C(F)(F)F.O=C(O)C(F)(F)F`: the MIC in series [1] was 128 µg/mL; in series [2] it was 2 µg/mL; in series [3] it was 4 µg/mL; in series [5], 16 µg/mL. The half-maximal effective concentration (EC50) at 1 h in series [4] came to 461 µg/mL.
Take `CC(C)(C)c1ccc(CC2(Cc3cc(Br)cc(Br)c3)C(=O)N(CCCN)C(=O)N(CCCN)C2=O)cc1.O=C(O)C(F)(F)F.O=C(O)C(F)(F)F`: the minimum inhibitory concentration (MIC) came out at 8 µg/mL in series [1], 4 µg/mL in series [2], 2 µg/mL in series [3] and 8 µg/mL in series [5]. The compound further returned a concentration for a half-maximal effect (EC50) at 1 h in series [4] of 47 µg/mL.
As for `CCCCCCC1(CCCCCC)C(=O)N(CCCCN)C(=O)N(CCCCN)C1=O.O=C(O)C(F)(F)F.O=C(O)C(F)(F)F`, the MIC in series [1] came out at 64 µg/mL; in series [2], 16 µg/mL; in series [3] it was 8 µg/mL; in series [5], 32 µg/mL. The concentration for a half-maximal effect (EC50) at 1 h in series [4] was more than 333 µg/mL.
`N=C(N)NCCCN1C(=O)N(CCCNC(=N)N)C(=O)C(Cc2ccc(Br)c3ccccc23)(Cc2ccc(Br)c3ccccc23)C1=O.O=C(O)C(F)(F)F.O=C(O)C(F)(F)F`: the MIC is 8 µg/mL in series [1], 2 µg/mL in series [2], 2 µg/mL in series [3] and 4 µg/mL in series [5]. In series [4], the 50% effective concentration (EC50) at 1 h is 61 µg/mL.
For the compound `NCCCN1C(=O)N(CCCN)C(=O)C(Cc2cc(Br)cc(Br)c2)(Cc2cc(Br)cc(Br)c2)C1=O.O=C(O)C(F)(F)F.O=C(O)C(F)(F)F`, the MIC in series [1] worked out at 8 µg/mL; in series [2] it was 4 µg/mL; in series [3] it was 4 µg/mL; in series [5], 8 µg/mL. A half-maximal response in series [4] (EC50 at 1 h) required 99 µg/mL.
Take `CNCCCCN1C(=O)N(CCCCNC)C(=O)C(Cc2cc(Br)cc(Br)c2)(Cc2cc(Br)cc(Br)c2)C1=O.O=C(O)C(F)(F)F.O=C(O)C(F)(F)F`: the MIC in series [1] was found to be 16 µg/mL; in series [2], 8 µg/mL; in series [3] it was 4 µg/mL; in series [5], 8 µg/mL. This compound registered an EC50 at 1 h in series [4] of 73 µg/mL.
For the compound `NCCCCCN1C(=O)N(CCCCCN)C(=O)C(Cc2cc(Br)cc(Br)c2)(Cc2cc(Br)cc(Br)c2)C1=O.O=C(O)C(F)(F)F.O=C(O)C(F)(F)F`, the MIC was found to be 8 µg/mL in series [1], 4 µg/mL in series [2], 4 µg/mL in series [3] and 8 µg/mL in series [5]. This compound returned an EC50 at 1 h in series [4] of 24 µg/mL.
In the case of `CC(C)(C)c1ccc(CC2(Cc3cc(Br)cc(Br)c3)C(=O)N(CCCCN)C(=O)N(CCCCN)C2=O)cc1.O=C(O)C(F)(F)F.O=C(O)C(F)(F)F`, the MIC in series [1] was 8 µg/mL; in series [2] it was 4 µg/mL; in series [3], 4 µg/mL; in series [5], 8 µg/mL. Moreover, in series [4], the half-maximal effective concentration (EC50) at 1 h was 82 µg/mL.
Turning to `N=C(N)NCCCCN1C(=O)N(CCCCNC(=N)N)C(=O)C(Cc2c(Br)cc(Br)cc2Br)(Cc2c(Br)cc(Br)cc2Br)C1=O.O=C(O)C(F)(F)F.O=C(O)C(F)(F)F`, the MIC was 4 µg/mL in series [1], 2 µg/mL in series [2], 1 µg/mL in series [3] and 4 µg/mL in series [5]. This compound also gave an EC50 at 1 h in series [4] of 30 µg/mL.
In the case of `NCCCCCCN1C(=O)N(CCCCCCN)C(=O)C(Cc2cc(Br)cc(Br)c2)(Cc2cc(Br)cc(Br)c2)C1=O.O=C(O)C(F)(F)F.O=C(O)C(F)(F)F`, the minimum inhibitory concentration (MIC) in series [1] was 16 µg/mL; in series [2], 4 µg/mL; in series [3], 4 µg/mL; in series [5], 4 µg/mL. In addition, it took 30 µg/mL to reach a half-maximal effect in series [4] (EC50 at 1 h).
Consider `N=C(N)NCCCCN1C(=O)N(CCCCNC(=N)N)C(=O)C(Cc2cc(Br)c(Br)cc2Br)(Cc2cc(Br)c(Br)cc2Br)C1=O.O=C(O)C(F)(F)F.O=C(O)C(F)(F)F`, for which the minimal inhibitory concentration (MIC) is 8 µg/mL in series [1], 4 µg/mL in series [2], 4 µg/mL in series [3] and 4 µg/mL in series [5]. In series [4], this compound gave an EC50 at 1 h of 32 µg/mL.
For `NCCCCN1C(=O)N(CCCCN)C(=O)C(Cc2ccc(C(F)(F)F)cc2)(Cc2cc(Br)cc(Br)c2)C1=O.O=C(O)C(F)(F)F.O=C(O)C(F)(F)F`, the minimum inhibitory concentration (MIC) in series [1] was 64 µg/mL; in series [2], 16 µg/mL; in series [3], 8 µg/mL; in series [5], 32 µg/mL. The EC50 at 1 h in series [4] was determined as 342 µg/mL.
For `CCCCCCC1(CCCCCC)C(=O)N(CCCCNC(=N)N)C(=O)N(CCCCNC(=N)N)C1=O.O=C(O)C(F)(F)F.O=C(O)C(F)(F)F`, the minimum inhibitory concentration (MIC) in series [1] was 16 µg/mL; in series [2] it was 2 µg/mL; in series [3] it was 2 µg/mL; in series [5], 4 µg/mL. In series [4], this compound had a half-maximal effective concentration (EC50) at 1 h of 143 µg/mL.
As for `NCCCN1C(=O)N(CCCN)C(=O)C(Cc2ccc(Br)c3ccccc23)(Cc2ccc(Br)c3ccccc23)C1=O.O=C(O)C(F)(F)F.O=C(O)C(F)(F)F`, the MIC in series [1] amounted to 4 µg/mL; in series [2], 2 µg/mL; in series [3], 2 µg/mL; in series [5], 4 µg/mL. A half-maximal response in series [4] (EC50 at 1 h) required 23 µg/mL.
`NCCCCN1C(=O)N(CCCCN)C(=O)C(Cc2ccc3cc(Br)ccc3n2)(Cc2ccc3cc(Br)ccc3n2)C1=O.O=C(O)C(F)(F)F.O=C(O)C(F)(F)F`: the minimum inhibitory concentration (MIC) was 256 µg/mL in series [1], 16 µg/mL in series [2], 4 µg/mL in series [3] and 256 µg/mL in series [5]. The EC50 at 1 h in series [4] is more than 469 µg/mL.
Regarding `NCCCN1C(=O)N(CCCN)C(=O)C(Cc2ccc(C(F)(F)F)cc2)(Cc2cc(Br)cc(Br)c2)C1=O.O=C(O)C(F)(F)F.O=C(O)C(F)(F)F`, the MIC worked out at 32 µg/mL in series [1], 32 µg/mL in series [2], 8 µg/mL in series [3] and 16 µg/mL in series [5]. In series [4], this compound returned a 50% effective concentration (EC50) at 1 h of more than 438 µg/mL.
For `N=C(N)NCCN1C(=O)N(CCNC(=N)N)C(=O)C(Cc2cc(Br)cc(Br)c2)(Cc2cc(Br)cc(Br)c2)C1=O.O=C(O)C(F)(F)F.O=C(O)C(F)(F)F`, the minimal inhibitory concentration (MIC) in series [1] worked out at 16 µg/mL; in series [2], 2 µg/mL; in series [3], 2 µg/mL; in series [5], 4 µg/mL. The EC50 at 1 h in series [4] came to 164 µg/mL.
As for `N=C(N)NCCCCN1C(=O)N(CCCCNC(=N)N)C(=O)C(Cc2cc(Br)cc(Br)c2)(Cc2cc(C(F)(F)F)cc(C(F)(F)F)c2)C1=O.O=C(O)C(F)(F)F.O=C(O)C(F)(F)F` (stereo not given), the MIC was found to be 4 µg/mL in series [1], 2 µg/mL in series [2], 2 µg/mL in series [3] and 2 µg/mL in series [5]. In series [4], this compound yielded a 50% effective concentration (EC50) at 1 h of 36 µg/mL.
In the case of `N=C(N)NCCCCN1C(=O)N(CCCCNC(=N)N)C(=O)C(Cc2ccc(Br)c3ccccc23)(Cc2ccc(Br)c3ccccc23)C1=O.O=C(O)C(F)(F)F.O=C(O)C(F)(F)F`, the minimal inhibitory concentration (MIC) in series [1] is 8 µg/mL; in series [2], 4 µg/mL; in series [3], 4 µg/mL; in series [5], 4 µg/mL. Besides, in series [4], a half-maximal effect (EC50 at 1 h) was put at 36 µg/mL.
As for `NCCCCN1C(=O)N(CCCCN)C(=O)C(Cc2cc(Br)cc(Br)c2)(Cc2ccc(Br)c3ccccc23)C1=O.O=C(O)C(F)(F)F.O=C(O)C(F)(F)F`, the MIC stood at 8 µg/mL in series [1], 4 µg/mL in series [2], 4 µg/mL in series [3] and 4 µg/mL in series [5]. This compound also displayed an EC50 at 1 h in series [4] of 47 µg/mL.

By MIC is commonly meant the lowest concentration that inhibits growth of the organism. For orientation: EC50 means the concentration that produces a half-maximal response.
